Source: PubChem BioAssay
L major viab – Leishmania major promastigote growth inhibition; Leishmania major promastigotes, resazurin fluorescence viability; inhibition, % at 10 µM; hit rate 9% among 200,000; in the data active = inhibition above about 50%;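 also: promastigotes grown with compound for 44 hours at 28 °C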
APP transl inh – APP translation inhibition. SH-SY5Y APP 5'UTR-luciferase reporter, luminescence. hit rate 0.82% among 190,000. inhibition, % at 2 µM;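 active = inhibition above a set limit, derived from the sample mean plus 3 SD, cut at about 45% in these data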
BaF3 parental – counter-screen for JAK2V617F inhibitors: parental Ba/F3 viability inhibitors; CellTiter-Glo ATP luminescence; inhibition, % at 5.6 µM; hit rate 1.1% among 220,000;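 active = inhibition above a per-campaign cutoff, the mean inhibition of all tested compounds plus 3 SD, cut at about 27% in these data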
bCat nuc transl – beta-catenin nuclear translocation modulation; HeLa beta-catenin nuclear translocation, immunofluorescence imaging; nuclear translocation activity, % at 5 µM; hit rate 0.3% among 190,000; AID 1665;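 active = nuclear translocation activity above 50% at 5 µM, with a well cell count of 50 or more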;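 also: per-cell ratio of nuclear to cytoplasmic median beta-catenin stain intensity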
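System: HeLa cells, endogenous beta-catenin; compound dosing: 5 µM primary single dose, 0.1% DMSO, 0.02–20 µM confirmation series; incubation: 24 h compound exposure at 37°C, 5% CO2; signal: beta-catenin immunofluorescence imaging with DAPI; evaluation: % activation, nuclear-to-cytoplasmic median beta-catenin signal ratio per cell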
Ba/F3 V617F tox – reduce viability of Ba/F3 cells dependent on JAK2V617F; Ba/F3 EpoR-JAK2V617F viability, ATP luminescence; inhibition, % at 5.6 µM; hit rate 1.1% among 220,000; AID 1446;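 active = inhibition above the campaign mean plus 3 SD over all tested compounds, cut at about 24% in these data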;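 also: cytokine-independent growth of Ba/F3 cells driven by EpoR plus mutant JAK2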
MT stabilizer – microtubule stabilizers in HeLa cells. HeLa tubulin immunostaining HCS, 24 h; share of cells brighter than vehicle mean+2SD. % tubulin-high responders, % at 10 µM. hit rate 0.83% among 200,000. AID 2205;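 active = plate Z-score above 3 for both tubulin-high and condensed-nucleus cell shares, with cell loss under 80%, at 10 µM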;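 also: anti alpha tubulin signal scored within the nucleus-defined area of each cell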
Large screens that a line does not name were inactive. Hits are enriched below; roughly 9.6% of the tested compounds scored in any of these assays.

COc1ccc(-c2cc(C(=O)NN)[nH]n2)cc1OC	APP transl inh 73
COc1cccc2cc(S(=O)(=O)c3ccccc3)c(=Nc3ccc4c(c3)OCCO4)oc12	L major viab 92 (no result: bCat nuc transl)
C(=N\Nc1nc2ccccc2[nH]1)/c1ccc2c(c1)OCO2	L major viab 96
CC1CCCN(CC(O)COCc2ccc3c(c2)OCO3)C1 (configuration not stated)	none
CC1(/[N+]([O-])=C/c2ccccc2F)CCCCC1=O (configuration not stated)	none
O=C(COc1ccc([N+](=O)[O-])cc1)N/N=C/c1cc([N+](=O)[O-])ccc1N1CCOCC1	none
O=C(Nc1ccc(C(=O)N2CCCC2)cc1)Nc1ccc(Cl)cc1Cl	none
COc1cc(/C=C2\SC(=Nc3ccccc3)N(CCc3c[nH]c4ccccc34)C2=O)ccc1OC(C)C(=O)O (configuration not stated)	none
Cc1cc(C)cc(NC(=O)CSc2nc3c(oc4ccccc43)c(=O)n2-c2ccccc2)c1	L major viab 61.3
CCOC(=O)C1CCN(C(=O)C(C)c2ccc([N+](=O)[O-])cc2)CC1 (configuration not stated)	none
CC12CN3CCN(CC(C3)/C1=N/N=C/c1cccc([N+](=O)[O-])c1)C2	none (no result: L major viab, APP transl inh, MT stabilizer)
S=C(NCCN1CCOCC1)Nc1ccc(Cl)c(Cl)c1	L major viab 55
CC1CC(C)(C)NC(=S)N1CCCC(=O)N1CCN(c2ccccc2F)CC1 (configuration not stated)	L major viab 61
CC(C)S(=O)(=O)c1nsc2nc(=O)c(/C=C3\C=Nc4ccccc43)c(N)n12	none
Cc1ccc2c(c1)c1c3n2CCN=C3CCC1	none
COc1cccc2c(SCC(=O)N/N=C/c3ccc(O)c(O)c3)cc(C)nc12	MT stabilizer 10
COc1ccc(-c2nn(CCC#N)cc2/C=N/O)cc1OC	none
Cc1c2c(n3c(nc4ccccc43)c1C#N)N(c1ccccc1)CC2	L major viab 53
CC(NC(=O)CNC(=S)N(Cc1ccccc1)Cc1cccnc1)c1ccccc1 (configuration not stated)	L major viab 65 (no result: bCat nuc transl)
COc1ccc(NC(C)C(=O)N/N=C/c2ccc([N+](=O)[O-])s2)cc1 (configuration not stated)	L major viab 100
O=C(Nc1cc([N+](=O)[O-])ccc1Cl)C1CC1	none
Cc1ccc(C)c(C2NC(=O)c3ccccc3N2)c1 (configuration not stated)	BaF3 parental 39, bCat nuc transl 64, Ba/F3 V617F tox 42 (no result: L major viab, APP transl inh, MT stabilizer)
O=[N+]([O-])c1ccccc1CNC1CCCCCC1	L major viab 83
COc1cc(-c2nc(-c3ccccc3)c(-c3ccc(F)cc3)[nH]2)cc2c1OCO2	none (no result: APP transl inh)
O=C(CSc1nnc(-c2ccco2)o1)c1ccc[nH]1	none
COc1cc(C)c(CNc2ccc(OC)c(OC)c2)cc1C	none
O=C1c2cccnc2C(=O)N1CNc1ccc(Cl)cc1	none
CCCOc1ccc(S(=O)(=O)NCCN2CCOCC2)c2ccccc12	L major viab 66
Cc1ccc(CNC(=O)CNC(=S)N(Cc2ccccc2)Cc2cccnc2)cc1	L major viab 97
COC(=O)c1ccc(NC(=O)CSC2=NC(=O)C(c3ccccc3)C(=O)N2)cc1 (configuration not stated)	L major viab 53
CCCn1nnc(NC(=O)c2ccc3c(c2)OCO3)n1	none (no result: L major viab, APP transl inh, MT stabilizer)
CCCc1nnc(NC(=O)CCC(=O)NCCc2ccc(OC)c(OC)c2)s1	APP transl inh 73
CCOC(=O)CN(C(=O)CSc1nnc(CNc2ccc(F)cc2)o1)c1ccccc1	none
Cc1ccc(C)c(S(=O)(=O)N2CCCOC2CNC(=O)C(=O)NCCCn2ccnc2)c1 (configuration not stated)	none
CCOc1ccc(-n2c([S-])c(C(=O)Nc3ccc(S(=O)(=O)N4CCOCC4)cc3)[n+]3cc(C(N)=O)ccc23)cc1	none (no result: L major viab, APP transl inh, MT stabilizer)
C=CCOc1ccc(Br)cc1CNCCCN1CCOCC1	none
CC(C)CC(=O)NC(c1cccs1)c1ccc2cccnc2c1O (configuration not stated)	L major viab 100, APP transl inh 82, BaF3 parental 75, Ba/F3 V617F tox 65
CC(C(=O)O)N1CCCCC1 (configuration not stated)	none (no result: L major viab, APP transl inh, MT stabilizer)
NNc1nc2ccc(F)cc2s1	L major viab 96.4
Cc1ccccc1C(=O)Oc1cc(N)n(S(=O)(=O)c2ccccc2)n1	none
CN1CCN(C(=O)c2ccc3nc(-c4ccccc4)c(-c4ccccc4)nc3c2)CC1	none
Cc1ccc(OCCn2c(=S)[nH]c3c(N)ncnc32)cc1	none
CCCC(C(=O)NC1=NCCS1)c1ccccc1 (configuration not stated)	none
CN(NC(=O)c1ccc(Cl)cc1)c1nc(-c2ccccc2)nnc1C(F)(F)F	none
CCCc1ccc(Oc2cn[nH]c2-c2ccc(O)cc2O)cc1	L major viab 95
COc1ccc2[nH]c3c(c2c1)CCn1c-3nc2sc(C(=O)Nc3ccccc3)c(C)c2c1=O	none (no result: bCat nuc transl)
O=C(Cn1c(=O)oc2cc(S(=O)(=O)N3CCCCC3)ccc21)N1CCc2ccccc21	none
CN(C)CCN(C)Cc1ccccc1Sc1cccc2ccccc12	L major viab 100.3
O=C1N/C(=C/c2ccc(N3CCCC3)cc2)C(=O)N1c1ccccc1	L major viab 69
COc1ccccc1N=CC1=C(O)CC(c2ccccc2)CC1=O (configuration not stated)	bCat nuc transl 96.5
COc1ccc(NC(=O)/C=C/c2cc(Br)ccc2OC)cc1	none
CCC(NC(=O)c1ccccc1NC(=O)c1ccco1)C(=O)O (configuration not stated)	L major viab 89
COc1ccccc1N1CCN(CC(=O)Nc2ccc(CN3CCCCC3)cc2)CC1	L major viab 64.0
Cc1ccc2nc(SCC(=O)Nc3cccc(S(=O)(=O)NC4=NCCCCC4)c3)[nH]c2c1	none (no result: L major viab, APP transl inh, MT stabilizer)
CCCCCCCC#Cc1ccccc1/C=N/S(=O)c1ccc(C)cc1 (configuration not stated)	BaF3 parental 38.0 (no result: bCat nuc transl)
COc1ccc(Cl)cc1N(CC(=O)Nc1ccc2c(c1)OCO2)S(C)(=O)=O	none
COC(=O)C1=C(N)c2c(F)cccc2C1(C#N)c1ccc(F)cc1 (configuration not stated)	L major viab 51 (no result: bCat nuc transl)
CCN(CCNC(=O)c1cc(C)nn1-c1ccccc1)c1ccccc1	none
COc1ccccc1Nc1nc2ccccc2[nH]1	none
Cc1ccc(N(CC(=O)N2CCc3ccccc32)S(=O)(=O)c2cccs2)cc1	none (no result: bCat nuc transl)
CCOc1cc(/C=C2/SC(=S)N(C)C2=O)ccc1Oc1ccc([N+](=O)[O-])cc1[N+](=O)[O-]	L major viab 63
Cc1ccc2nc(C3CCCN(C(=S)Nc4cccc(C)c4C)C3)[nH]c2c1 (configuration not stated)	L major viab 82, MT stabilizer 29
